ChEMBL document CHEMBL1124391, “Structure-activity relationships of novel vasopressin antagonists containing C-terminal diaminoalkanes and (aminoalkyl)guanidines” (J Med Chem, 1989)
Numbered stars: 1 amine (or outer) side, 2 acyl side, 3 side chain; on linkers, the order of the positions; unused ones are H or OH. Bridge positions count the residues as written; N and C are the ends. Square brackets hold non-standard residues; d marks the D form. Peptide text beside a SMILES is read from it. * marks the point of attachment. X1 = O=C(CC1(S[*:2])CCCCC1)[*:1]; Agmatine = N=C(N)NCCCCN*

Columns and labels:
Vasopressin V2 receptor [1] = molecular target: Vasopressin V2 receptor (Homo sapiens, UniProt P30518); test: Inhibition constant for vasopressin-stimulated adenylate cyclase of medullary membranes of human kidney
In short: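 Human renal medullary membrane preparations used. Antagonism measured as inhibition of LVP-stimulated adenylate cyclase, expressed as Ki. Only selected analogues tested. Each determination averages triplicate tests, and the value averages (n) determinations.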

[2] = molecular target: Vasopressin V2 receptor (Sus scrofa) (UniProt P32307); test: Inhibition constant for [3H]LVP binding to medullary membranes of pig kidney; format: tissue-based
In short: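 V2 receptor affinity measured on pig renal medullary membranes by competition with tritiated LVP, expressed as Kbind. Each determination averages triplicate tests, and the value averages (n) determinations.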

[3] = molecular target: Vasopressin V2 receptor (Rattus norvegicus) (UniProt Q00788); test: Dose required to lower urine osmolality to 300 mOsm/kg in rat
In short: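 Male rats deprived of food and water overnight to reach a stable hydropenic state (raised plasma vasopressin, urine osmolality ≈1500 mOsm/kg H2O). Antagonist given at varying doses to groups of four rats. Urine volume and osmolality measured. The value is the dose that brings urine osmolality down to 300 mOsm/kg. Each determination averages four rats, and the reported value averages (n) determinations.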

Vasopressin V2 receptor [4] = molecular target: Vasopressin V2 receptor (Sus scrofa, UniProt P32307); test: Inhibition constant for vasopressin-stimulated adenylate cyclase of medullary membranes of pig kidney
In short: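 Antagonism measured on pig renal medullary membranes as inhibition of LVP-stimulated adenylate cyclase, expressed as inhibition constant Ki. Each determination averages triplicate tests, and the value averages (n) determinations.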

Sequence of Vasopressin V2 receptor (Homo sapiens, UniProt P30518) (P30518 whole entry): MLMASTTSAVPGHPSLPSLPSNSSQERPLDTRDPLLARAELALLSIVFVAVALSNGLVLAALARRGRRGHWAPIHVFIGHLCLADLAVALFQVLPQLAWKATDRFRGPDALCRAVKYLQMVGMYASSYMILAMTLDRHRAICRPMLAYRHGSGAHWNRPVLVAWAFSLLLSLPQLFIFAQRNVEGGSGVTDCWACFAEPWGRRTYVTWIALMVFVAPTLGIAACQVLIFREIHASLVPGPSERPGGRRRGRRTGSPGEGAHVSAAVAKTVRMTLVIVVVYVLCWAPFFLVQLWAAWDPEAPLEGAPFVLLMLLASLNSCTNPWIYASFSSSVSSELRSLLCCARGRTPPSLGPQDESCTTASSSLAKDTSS
Sequence of Vasopressin V2 receptor (Rattus norvegicus) (Q00788 whole entry): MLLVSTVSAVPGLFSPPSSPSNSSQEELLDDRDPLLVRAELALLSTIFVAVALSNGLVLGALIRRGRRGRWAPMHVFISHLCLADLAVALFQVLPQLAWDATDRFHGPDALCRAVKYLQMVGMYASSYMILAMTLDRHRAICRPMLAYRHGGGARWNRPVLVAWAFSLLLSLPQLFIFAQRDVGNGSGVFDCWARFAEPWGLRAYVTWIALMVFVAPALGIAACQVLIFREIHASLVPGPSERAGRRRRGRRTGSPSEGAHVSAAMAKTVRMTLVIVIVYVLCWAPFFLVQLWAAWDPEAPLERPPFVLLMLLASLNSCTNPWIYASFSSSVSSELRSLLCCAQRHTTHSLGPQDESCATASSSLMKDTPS
Sequence of Vasopressin V2 receptor (Sus scrofa, UniProt P32307) (P32307 whole entry): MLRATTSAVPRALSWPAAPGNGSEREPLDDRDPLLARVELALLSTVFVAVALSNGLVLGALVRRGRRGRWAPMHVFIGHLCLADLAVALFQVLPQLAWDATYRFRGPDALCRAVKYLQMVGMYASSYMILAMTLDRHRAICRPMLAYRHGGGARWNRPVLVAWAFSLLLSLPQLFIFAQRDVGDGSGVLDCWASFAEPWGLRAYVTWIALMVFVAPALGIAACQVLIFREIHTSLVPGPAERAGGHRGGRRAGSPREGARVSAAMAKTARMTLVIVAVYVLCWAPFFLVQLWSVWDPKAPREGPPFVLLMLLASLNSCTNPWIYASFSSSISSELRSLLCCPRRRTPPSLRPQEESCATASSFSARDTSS
Sequence of Vasopressin V2 receptor (Sus scrofa) (P32307 whole entry): as above

Row | Ki (Vasopressin V2 receptor [1]) [nM] | K bind [2] [nM] | ED300 [3] [mg/kg] | Ki (Vasopressin V2 receptor [4]) [nM] | Compound
1 | 3.3 | 26 | 0.059 |  | CCOc1ccc(C[C@H]2NC(=O)CC3(CCCCC3)SSC[C@H](C(=O)N[C@H](CCCCN)C(N)=O)NC(=O)[C@@H](CC(N)=O)NC(=O)[C@H](C(C)C)NC(=O)[C@@H](Cc3ccccc3)NC2=O)cc1
2 | 3.7 |  |  | 6 | CCOc1ccc(C[C@H]2NC(=O)CC3(CCCCC3)SSC[C@@H](C(=O)N3CCC[C@H]3C(=O)NCCCCN=C(N)N)NC(=O)[C@H](CC(N)=O)NC(=O)[C@H](C(C)C)NC(=O)[C@H](Cc3ccccc3)NC2=O)cc1 ([dY](Et)FVNCP-Agmatine; linker N-5 via X1)
